Measurements as given in ChEMBL document CHEMBL1275347, “New fluoro derivatives of the pyrazolo[5,1-c][1,2,4]benzotriazine 5-oxide system: evaluation of fluorine binding properties in the benzodiazepine site on γ-aminobutyrric acid type A (GABA(A)) receptor. Design, synthesis, biological, and molecular modeling investigation” (J Med Chem, 2010).
The source made the active and inactive calls. The rule behind the calls is not given here.

Columns and labels:
[1] = Displacement of [3H]Ro15-1788 from GABA(A) receptor benzodiazepine site in bovine brain membrane; type: cell membranes, Bos taurus
Outline: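 Bovine cerebral cortex membranes were diluted in 50 mM Tris-citrate pH 7.4 and used for [3H]Ro15-1788 displacement, with at least six test concentrations. Five experiments were run in triplicate. IC50 came from iterative curve fitting and Ki from Cheng-Prusoff, reported as mean ± SEM. Ki was derived only where inhibition at 10 μM exceeded 80%.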

[2] = species on record: Bos taurus; assay: Displacement of [3H]Ro15-1788 from GABA(A) receptor benzodiazepine site in bovine brain membrane at 10 uM; type: cell membranes
Outline: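 Percent inhibition of specific [3H]Ro15-1788 binding to bovine cerebral cortex membranes in 50 mM Tris-citrate pH 7.4, measured with test compound at 10 μM.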

[3] = test system: Mus musculus; assay: Anticonvulsant activity in CD1 albino mouse assessed as protection against pentylenetetrazole-induced shock and convulsion at 10 mg/kg, ip treated after 30 mins of pentylenetetrazole measured for 30 mins; type: functional; conditions: route intraperitoneal
[4] = test system: Mus musculus; assay: Anxiolytic activity in CD1 albino mouse at 10 mg/kg, po by light/dark box test; type: functional, organism-based; set-up: dose 10 mg/kg
Outline: (§1)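 Male CD-1 mice dosed po in 1% CMC 30 min before the light-dark box test. Each mouse was placed in the centre of the lit area facing away from the dark side and explored for 5 min. Transfers between compartments and time spent in the light were scored. n = 9-10 per group, mean ± SEM.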

[5] = test system: Mus musculus; assay: Effect on learning and memory process in CD1 albino mouse assessed as improvement in retention latency at 3 mg/kg, po after 24 hrs by passive avoidance test; type: functional, organism-based; set-up: dose 3 mg/kg
Outline: (§2)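 Passive avoidance test in male CD-1 mice. Compounds were given po 30 min before training, and retention latency was tested 24 h later. n = 9-11 per group, mean ± SEM.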

[6] = test system: Mus musculus; assay: Effect on learning and memory process in CD1 albino mouse assessed as improvement in retention latency at 10 mg/kg, po after 24 hrs by passive avoidance test; type: functional, organism-based; set-up: dose 10 mg/kg; outline: as §2
[7] = test system: Mus musculus; assay: Effect on learning and memory process in CD1 albino mouse assessed as improvement in retention latency at 30 mg/kg, po after 24 hrs by passive avoidance test; type: functional, organism-based; set-up: dose 30 mg/kg; outline: as §2
[8] = test system: Mus musculus; assay: Toxicity in CD1 albino mouse assessed as number of falls from rod over 30 seconds at 10 mg/kg, po after 25 mins of drug administration by rotarod test; type: organism-based; set-up: dose 10 mg/kg, route oral; conditions: in vivo
Outline: (§3)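 Rota-rod test in male CD-1 mice dosed po in 1% CMC. Falls from the rod were counted over 30 s, 25 min after dosing. Methods give the rod speed as 24 rpm; the table gives 16 rpm. Values are mean ± SEM.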

[9] = test system: Mus musculus; assay: Toxicity in CD1 albino mouse assessed as number of falls from rod over 30 seconds at 30 mg/kg, po after 25 mins of drug administration by rotarod test; type: organism-based; set-up: dose 30 mg/kg, route oral; conditions: in vivo; outline: as §3
[10] = test system: Mus musculus; assay: Toxicity in CD1 albino mouse assessed as myorelaxant activity over 35 mins at 10 mg/kg, po by grip-strength meter assay; type: organism-based; set-up: dose 10 mg/kg, route oral; conditions: in vivo
Outline: (§4)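 Grip-strength meter test in male CD-1 mice given compound po in 1% CMC 30 min before testing. Grip force was read in g at 35 min. Values are mean ± SEM.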

[11] = test system: Mus musculus; assay: Toxicity in CD1 albino mouse assessed as myorelaxant activity over 35 mins at 30 mg/kg, po by grip-strength meter assay; type: organism-based; set-up: dose 30 mg/kg, route oral; conditions: in vivo; outline: as §4
[12] = test system: Mus musculus; assay: Anticonvulsant activity in CD1 albino mouse assessed as protection against pentylenetetrazole-induced shock and convulsion at 30 mg/kg, ip treated after 30 mins of pentylenetetrazole measured for 30 mins; type: functional; conditions: route intraperitoneal
[13] = test system: Mus musculus; assay: Anxiolytic activity in CD1 albino mouse at 10 mg/kg, po by light/dark box test in presence of 100 mg/kg, po flumazenil; type: functional, organism-based
[14] = test system: Mus musculus; assay: Anxiolytic activity in CD1 albino mouse assessed as sleeping time at 3 mg/kg, po pretreated 30 mins before test; type: functional
Outline: (§5)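 Male CD-1 mice given compound po in 1% carboxymethylcellulose 30 min before ethanol (4 g/kg ip). Sleep time is the duration of loss of righting reflex, capped at 210 min. Values are mean ± SEM of treated mice.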

[15] = test system: Mus musculus; assay: Anxiolytic activity in CD1 albino mouse assessed as sleeping time at 10 mg/kg, po pretreated 30 mins before test; type: functional; outline: as §5
[16] = test system: Mus musculus; assay: Effect on duration of loss of righting reflex in ethanol-induced in CD1 albino mouse at 3 mg/kg, po preincubated 30 mins before ethanol challenge; type: functional, organism-based; set-up: dose 3 mg/kg; outline: as §5
[17] = test system: Mus musculus; assay: Effect on duration of loss of righting reflex in ethanol-induced in CD1 albino mouse at 10 mg/kg, po preincubated 30 mins before ethanol challenge; type: functional, organism-based; set-up: dose 10 mg/kg; outline: as §5
[18] = test system: Mus musculus; assay: Effect on learning and memory process in CD1 albino mouse assessed as improvement in retention latency at 100 mg/kg, po after 24 hrs by passive avoidance test; type: functional, organism-based; set-up: dose 100 mg/kg
Outline: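 Passive avoidance in male CD-1 mice; flumazenil suspended in 1% carboxymethylcellulose, dosed 30 min before training; retention test 24 h later, retention latency recorded. 9-11 mice per group; mean ± SEM versus control.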

[19] = test system: Mus musculus; assay: Anxiolytic activity in CD1 albino mouse assessed as sleeping time at 0.3 mg/kg, ip pretreated 20 mins before test; type: functional; conditions: route intraperitoneal
Outline: (§6)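 Male CD-1 mice given diazepam ip (suspended in 1% carboxymethylcellulose) 20 min before test. Ethanol 4 g/kg ip injected […]; duration of loss of righting reflex taken as sleep time, capped at 210 min. Mean ± SEM; ANOVA with Scheffe post hoc test versus 1% CMC controls.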

[20] = test system: Mus musculus; assay: Anxiolytic activity in CD1 albino mouse assessed as sleeping time at 1 mg/kg, ip pretreated 20 mins before test; type: functional; conditions: route intraperitoneal; outline: as §6
[21] = test system: Mus musculus; assay: Anxiolytic activity in CD1 albino mouse at 3 mg/kg, po by light/dark box test; type: functional, organism-based; set-up: dose 3 mg/kg; outline: as §1
[22] = test system: Mus musculus; assay: Anxiolytic activity in CD1 albino mouse at 30 mg/kg, po by light/dark box test; type: functional, organism-based; set-up: dose 30 mg/kg; outline: as §1
[23] = test system: Mus musculus; assay: Toxicity in CD1 albino mouse at 10 mg/kg, po in presence of 100 mg/kg, po flumazenil; type: organism-based; conditions: in vivo

O=C(OCc1cccs1)c1cnn2c1nnc1ccc(OC(F)F)cc12
Ki [1]: 1.04 nM

COc1ccccc1C(=O)c1cnn2c1n[n+]([O-])c1ccc(C(F)(F)F)cc12
Ki [1]: 1540 nM

[O-][n+]1nc2c(Br)cnn2c2cc(C(F)(F)F)ccc21
Ki [1]: 139 nM

[O-][n+]1nc2c(-c3ccoc3)cnn2c2cc(C(F)(F)F)ccc21
Ki [1]: 112 nM

O=C(c1cccs1)c1cnn2c1n[n+]([O-])c1ccc(C(F)(F)F)cc12
Ki [1]: 164 nM

CCOC(=O)c1cnn2c1n[n+]([O-])c1cc(C(F)(F)F)ccc12
inhibition [2]: 3%

[O-][n+]1nc2c(I)cnn2c2cc(OC(F)F)ccc21
Ki [1]: 2.47 nM | Activity [3]: 0% | Activity [4]: Active | Activity [5]: inactive | Activity [6]: inactive | Activity [7]: inactive

CCOC(=O)c1cnn2c1n[n+]([O-])c1ccc(C(F)(F)F)cc12
Ki [1]: 316 nM

[O-][n+]1nc2c(F)cnn2c2cc(OCc3ccco3)ccc21
Ki [1]: 129 nM

[O-][n+]1nc2c(F)cnn2c2cc(OCc3ccncc3)ccc21
Ki [1]: 381 nM

[O-][n+]1nc2c(Br)cnn2c2ccc(C(F)(F)F)cc21
inhibition [2]: 38%

COc1ccccc1COc1ccc2c(c1)n1ncc(F)c1n[n+]2[O-]
Ki [1]: 3.19 nM

[O-][n+]1nc2c(F)cnn2c2cc(OCc3ccccc3OC(F)(F)F)ccc21
inhibition [2]: 27%

[O-][n+]1nc2c(F)cnn2c2cc(Cl)ccc21
inhibition [2]: 50%

CCOC(=O)c1cnn2c1nnc1ccc(OC(F)F)cc12
Ki [1]: 51.7 nM

[O-][n+]1nc2c(-c3cccs3)cnn2c2cc(C(F)(F)F)ccc21
Ki [1]: 57 nM

[O-][n+]1nc2c(F)cnn2c2cc(OCc3cccs3)ccc21
Ki [1]: 93.3 nM

FC(F)Oc1ccc2nnc3c(I)cnn3c2c1
Ki [1]: 5.01 nM

COc1ccccc1COC(=O)c1cnn2c1n[n+]([O-])c1ccc(C(F)(F)F)cc12
Ki [1]: 5.8 nM | Activity [8]: 0.2 | Activity [9]: 0.2 | Activity [10]: 51.7 g | Activity [11]: 48.5 g | Activity [3]: 0% | Activity [12]: 0% | Activity [4]: Active | Activity [13]: inactive | Time [14]: 36.2 s | Time [15]: 54.3 s | Activity [6]: inactive | Activity [16]: inactive | Activity [17]: inactive

CCOC(=O)c1ncn2c1CN(C)C(=O)c1cc(F)ccc1-2
Activity [18]: Active

CCOC(=O)c1cnn2c1n[n+]([O-])c1ccc(OC(F)F)cc12
Ki [1]: 5.75 nM

O=C(OCc1cccs1)c1cnn2c1n[n+]([O-])c1cc(C(F)(F)F)ccc12
inhibition [2]: 34%

COc1ccccc1COC(=O)c1cnn2c1n[n+]([O-])c1cc(C(F)(F)F)ccc12
inhibition [2]: 38%

[O-][n+]1nc2c(Cl)cnn2c2cc(C(F)(F)F)ccc21
Ki [1]: 175 nM

[O-][n+]1nc2c(-c3ccsc3)cnn2c2cc(C(F)(F)F)ccc21
Ki [1]: 192 nM

C#CCOc1ccc2c(c1)n1ncc(F)c1n[n+]2[O-]
Ki [1]: 268 nM

[O-][n+]1nc2c(I)cnn2c2cc(C(F)(F)F)ccc21
Ki [1]: 18 nM

CN1C(=O)CN=C(c2ccccc2)c2cc(Cl)ccc21 [DIAZEPAM]
Ki [1]: 10 nM | Time [19]: 134.5 s | Time [20]: 14.5 s

O=C(OCc1cccs1)c1cnn2c1n[n+]([O-])c1ccc(C(F)(F)F)cc12
Ki [1]: 10 nM | Activity [8]: 0.1 | Activity [9]: 0.2 | Activity [10]: 52.6 g | Activity [11]: 57.9 g | Activity [3]: 0% | Activity [12]: 0% | Activity [4]: Active | Activity [21]: Active | Activity [22]: Active | Activity [23]: Non-toxic | Time [14]: 48.6 s | Time [15]: 40.8 s | Activity [5]: Active | Activity [6]: Active | Activity [16]: inactive | Activity [17]: inactive
